# Experimental data published in ChEMBL document CHEMBL1154295, “Potent and selective steroidal inhibitors of 17beta-hydroxysteroid dehydrogenase type 7, an enzyme that catalyzes the reduction of the key hormones estrone and dihydrotestosterone” (J Med Chem, 2009).
# The source made the active and inactive calls. The rule behind the calls is not given here.
# Experiments:
# HEK293 = experiment: Inhibition of human 17beta-HSD5 expressed in HEK293 cells assessed as inhibition of conversion of [14C]4-androstene-3,17-dione to [14C]testosterone at 0.3 uM after 20 hrs; assay type: cell-based
# Method in brief: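 Intact HEK-293 cells stably transfected with pCMV-neo-h17β-HSD5 were plated at 500 000 cells/well. They were incubated with 15 000 cpm [4-14C]-Δ4-dione and inhibitor in ethanol (0.3 or 3 μM) for 20 h at 37 °C, 5% CO2, in triplicate. Steroids were then extracted, separated and quantified.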
# [1] = target: T1, 17-beta-hydroxysteroid dehydrogenase type 1 (Homo sapiens) (UniProt P14061); experiment: Inhibition of human 17beta-HSD1 expressed in HEK293 cells assessed as inhibition of reduction of [14C]estrone into [14C]estradiol at 0.1 uM; assay type: cell-based
# T1 sequence (whole entry): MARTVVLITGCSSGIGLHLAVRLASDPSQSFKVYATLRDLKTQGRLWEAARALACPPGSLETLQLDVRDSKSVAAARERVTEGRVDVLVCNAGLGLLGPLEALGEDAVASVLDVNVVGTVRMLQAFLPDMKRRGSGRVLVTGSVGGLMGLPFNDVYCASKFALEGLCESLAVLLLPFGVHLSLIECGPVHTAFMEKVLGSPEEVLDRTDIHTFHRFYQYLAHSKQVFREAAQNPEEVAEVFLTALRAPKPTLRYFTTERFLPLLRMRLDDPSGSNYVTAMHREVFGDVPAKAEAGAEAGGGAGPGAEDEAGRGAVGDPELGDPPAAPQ
# Method in brief: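 Enzyme source: sonicated HEK-293 cells transfected with the h17β-HSD1 gene. Inhibitor was dissolved in ethanol and tested at final concentrations of 0.1 and 1 μM. The [14C]-E1 to [14C]-E2 assay was run as in an earlier report.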
# [2] = target: T2, 3-oxo-5-alpha-steroid 4-dehydrogenase 1 (Homo sapiens) (UniProt P18405); experiment: Inhibition of human 5alpha reductase 1 expressed in HEK293 cells assessed as inhibition of conversion of [14C]4-androstene-3,17-dione to [14C]5R-androstane-3,17-dione at 0.3 uM after 1 hr; assay type: cell-based
# T2 sequence (whole entry): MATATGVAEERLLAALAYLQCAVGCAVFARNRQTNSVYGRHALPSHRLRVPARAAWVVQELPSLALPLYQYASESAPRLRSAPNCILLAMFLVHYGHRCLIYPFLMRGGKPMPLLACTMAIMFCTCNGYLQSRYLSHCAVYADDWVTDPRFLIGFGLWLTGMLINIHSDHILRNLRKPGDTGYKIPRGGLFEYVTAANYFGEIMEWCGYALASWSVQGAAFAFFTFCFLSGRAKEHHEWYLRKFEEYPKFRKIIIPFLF
# Method in brief: (§1)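 Intact HEK-293 cells transfected with pCMV-neo-h5α-reductase type 1 or type 2 were plated at 500 000 cells/well at 37 °C. They were incubated with 15 000 cpm [14C]-Δ4-dione and inhibitor (final 0.3 or 3 μM), in duplicate, for 1 h (type 1) or 3 h (type 2). Steroids were extracted and separated by TLC (toluene/EtOAc 4:1). Radioactivity gave % transformation and % inhibition.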
# [3] = target: T3, 3-oxo-5-alpha-steroid 4-dehydrogenase 2 (Homo sapiens) (UniProt P31213); experiment: Inhibition of human 5alpha reductase 2 expressed in HEK293 cells assessed as inhibition of conversion of [14C]4-androstene-3,17-dione to [14C]5R-androstane-3,17-dione at 0.3 uM after 3 hrs; assay type: cell-based; method in brief: as §1
# T3 sequence (whole entry): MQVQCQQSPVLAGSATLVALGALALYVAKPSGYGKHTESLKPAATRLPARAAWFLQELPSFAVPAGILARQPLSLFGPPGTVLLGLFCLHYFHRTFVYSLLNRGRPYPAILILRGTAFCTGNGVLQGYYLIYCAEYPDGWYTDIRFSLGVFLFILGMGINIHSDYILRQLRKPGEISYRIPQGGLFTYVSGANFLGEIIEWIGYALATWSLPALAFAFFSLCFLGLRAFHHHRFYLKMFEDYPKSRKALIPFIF
# [4] = target: T4, 3-keto-steroid reductase/17-beta-hydroxysteroid dehydrogenase 7 (Homo sapiens) (UniProt P56937); experiment: Inhibition of human 17beta-HSD7 expressed in HEK293 cells assessed as inhibition of reduction of [14C]dihydrotestosterone into [14C]5alpha-androstane-3beta,17beta-diol at 3 uM after 18 hrs; assay type: cell-based
# T4 sequence (whole entry): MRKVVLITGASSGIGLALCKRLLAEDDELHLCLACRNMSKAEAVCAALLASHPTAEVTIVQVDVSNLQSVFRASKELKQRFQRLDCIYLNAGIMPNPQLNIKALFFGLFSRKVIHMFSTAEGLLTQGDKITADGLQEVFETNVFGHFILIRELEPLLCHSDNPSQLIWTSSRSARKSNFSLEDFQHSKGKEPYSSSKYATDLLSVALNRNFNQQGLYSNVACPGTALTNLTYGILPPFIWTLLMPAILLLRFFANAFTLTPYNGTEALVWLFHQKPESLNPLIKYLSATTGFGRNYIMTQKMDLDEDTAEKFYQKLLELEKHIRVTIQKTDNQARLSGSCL
# Method in brief: (§2)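 Intact HEK-293 cells stably overexpressing h17β-HSD7 (pCMV-neo, G-418 selected) were plated at 500 000 cells/well in MEM with 10% fetal calf serum at 37 °C. Fresh medium received 15 000 cpm (~150 nM) [4-14C]-DHT plus ethanolic inhibitor, and cells were incubated 18 h. Steroids were extracted twice with diethyl ether. Assays were done in duplicate.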
# [5] = target: T5, 3-keto-steroid reductase/17-beta-hydroxysteroid dehydrogenase 7 (Homo sapiens, UniProt P56937); experiment: Inhibition of human 17beta-HSD7 expressed in HEK293 cells assessed as inhibition of reduction of [14C]estrone into [14C]estradiol after 7 hrs; assay type: cell-based
# T5 sequence (P56937 whole entry): T4 sequence (whole entry)
# Method in brief: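 Intact HEK-293 cells stably overexpressing h17β-HSD7 were plated at 500 000 cells/well in MEM/10% FCS at 37 °C. Fresh medium received 15 000 cpm (~150 nM, below Km) [4-14C]-estrone plus ethanolic inhibitor for 7 h. Steroids were extracted with diethyl ether. Screening used two inhibitor concentrations in duplicate or triplicate and is reported as % inhibition of E1→E2.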
# [6] = target: T4, 3-keto-steroid reductase/17-beta-hydroxysteroid dehydrogenase 7 (Homo sapiens); experiment: Inhibition of human 17beta-HSD7 expressed in HEK293 cells assessed as inhibition of reduction of [14C]dihydrotestosterone into [14C]5alpha-androstane-3beta,17beta-diol at 0.3 uM after 18 hrs; assay type: cell-based; method in brief: as §2
# [7] = target: T4, 3-keto-steroid reductase/17-beta-hydroxysteroid dehydrogenase 7 (Homo sapiens); conditions: HEK293, at 0.3 µM
Compound,inhibition [1],inhibition [2],inhibition [3],inhibition [4] [%],IC50 [5] [nM],inhibition [6] [%],inhibition [7] [%],inhibition (HEK293) [%]
CC1(C)CC[C@@]2(CC[C@H]3[C@@H]4CC[C@H]5NC(=O)CC[C@]5(C)[C@H]4CC[C@@]32C)OC1=O,inactive,inactive,inactive,69,,,,90
CCCCCCCCCCN(C=O)C1CC[C@H]2[C@@H]3CC[C@H]4N(C)C(=O)CC[C@]4(C)[C@H]3CC[C@]12C (some centres undefined),,,,69,195,49,,
CN1C(=O)CC[C@]2(C)[C@H]3CC[C@@]4(C)[C@@H](CC[C@@]45CCC(C)(C)C(=O)O5)[C@@H]3CC[C@@H]12,inactive,Active,,69,116,,,90

# Second part, led by results:
inhibition [1],inhibition [2],inhibition [3],inhibition [4] [%],IC50 [5] [nM],inhibition [6] [%],inhibition [7] [%],Compound,inhibition (HEK293) [%]
,,inactive,69,189,,,CCCCCCCN(C)[C@H]1CC[C@H]2[C@@H]3CC[C@H]4N(C)C(=O)CC[C@]4(C)[C@H]3CC[C@]12C,
,,inactive,69,,,76,CCCCCCCN(CCCC)[C@H]1CC[C@H]2[C@@H]3CC[C@H]4N(C)C(=O)CC[C@]4(C)[C@H]3CC[C@]12C,
